This note sets out measurements from ChEMBL document CHEMBL1145371, “Synthesis and preliminary evaluation of mono-[123I]iodohypericin monocarboxylic acid as a necrosis avid imaging agent” (Bioorg Med Chem Lett, 2007).

The subject of data set [1] is Blood. The experiment in a line: Biodistribution in blood of NMRI mouse at 185 KBq, iv after 4 hrs. To be noted: in vivo. The format is ADME, organism-based.
For data set [2], the system named is Blood. Description: Biodistribution in blood of NMRI mouse at 185 KBq, iv after 24 hrs. To be noted: in vivo. The format is ADME, organism-based.
Data set [3] in a line: Biodistribution in carcass of NMRI mouse at 185 KBq, iv after 30 mins. The format is ADME, organism-based. To be noted: in vivo, 0.5 h.
Data set [4] has as its system Urinary bladder. Description: Biodistribution in bladder of NMRI mouse at 185 KBq, iv after 30 mins. Format: ADME, organism-based. To be noted: in vivo, 0.5 h.
Data set [5] concerns Urinary bladder. The experiment in a line: Biodistribution in bladder of NMRI mouse at 185 KBq, iv after 4 hrs. The format is ADME, organism-based. To be noted: in vivo.
The test system of data set [6] is Urinary bladder. Description: Biodistribution in bladder of NMRI mouse at 185 KBq, iv after 24 hrs. To be noted: in vivo. Format: ADME, organism-based.
In data set [7] the test system is Kidney. Description: Biodistribution in kidney of NMRI mouse at 185 KBq, iv after 30 mins. To be noted: in vivo, 0.5 h. The format is ADME, organism-based.
Data set [8] concerns Kidney. The experiment in a line: Biodistribution in kidney of NMRI mouse at 185 KBq, iv after 4 hrs. The format is ADME, organism-based. To be noted: in vivo.
Data set [9] relates to Kidney. The experiment in a line: Biodistribution in kidney of NMRI mouse at 185 KBq, iv after 24 hrs. To be noted: in vivo. The format is ADME, organism-based.
In data set [10] the test system is Liver. The experiment in a line: Biodistribution in liver of NMRI mouse at 185 KBq, iv after 30 mins. The format is ADME, organism-based. To be noted: in vivo, 0.5 h.
Data set [11] relates to Liver. Description: Biodistribution in liver of NMRI muse at 185 KBq, iv after 4 hrs. To be noted: mouse, in vivo. The format is ADME, organism-based.
Data set [12] has as its system Liver. The experiment in a line: Biodistribution in liver of NMRI mouse at 185 KBq, iv after 24 hrs. The format is ADME, organism-based. To be noted: in vivo.
Data set [13] can be described thus: Biodistribution in spleen + pancreas of NMRI mouse at 185 KBq, iv after 30 mins. The format is ADME, organism-based. To be noted: in vivo, 0.5 h.
Data set [14] in a line: Biodistribution in spleen + pancreas of NMRI mouse at 185 KBq, iv after 24 hrs. To be noted: in vivo. The format is ADME, organism-based.
In data set [15] the test system is Lung. The experiment in a line: Biodistribution in lung of NMRI mouse at 185 KBq, iv after 24 hrs. The format is ADME, organism-based. To be noted: in vivo.
A short description of data set [16]: Biodistribution in intestine + faeces of NMRI mouse at 185 KBq, iv after 30 mins. The format is ADME, organism-based. To be noted: in vivo, 0.5 h.
Data set [17] can be described thus: Biodistribution in intestine + faeces of NMRI mouse at 185 KBq, iv after 4 hrs. The format is ADME, organism-based. To be noted: in vivo.
A short description of data set [18]: Biodistribution in intestine + faeces of NMRI mouse at 185 KBq, iv after 24 hrs. The format is ADME, organism-based. To be noted: in vivo.
The test system of data set [19] is Brain. The experiment in a line: Biodistribution in brain of NMRI mouse at 185 KBq, iv after 30 mins. The format is ADME, organism-based. To be noted: in vivo, 0.5 h.
In data set [20] the test system is Brain. The experiment in a line: Biodistribution in brain of NMRI mouse at 185 KBq, iv after 4 hrs. To be noted: in vivo. Format: ADME, organism-based.
Data set [21] relates to Brain. Description: Biodistribution in brain of NMRI mouse at 185 KBq, iv after 24 hrs. Format: ADME, organism-based. To be noted: in vivo.
The test system of data set [22] is Blood. Description: Biodistribution in blood of NMRI mouse at 185 KBq, iv after 30 mins. To be noted: in vivo, 0.5 h. Format: ADME, organism-based.
Data set [23] in a line: Biodistribution in carcass of NMRI mouse at 185 KBq, iv after 4 hrs. Format: ADME, organism-based. To be noted: in vivo.
A short description of data set [24]: Biodistribution in carcass of NMRI mouse at 185 KBq, iv after 24 hrs. The format is ADME, organism-based. To be noted: in vivo.
Data set [25] can be described thus: Partition coefficient, log P of the compound. The format is physicochemical. To be noted: octanol/water. In short, it runs like this: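 Octanol/buffer partitioning against 0.025 M phosphate buffer, pH 7.4; log P reported as mean ± deviation of n = 6 determinations.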

Where “and” joins values, the source holds several entries; their conditions need not be identical. Equal entries are not always repeated.

In the case of `Cc1cc(O)c2c(=O)c3c(O)cc(O)c4c5c(O)c([123I])c(O)c6c(=O)c7c(O)cc(C(=O)O)c8c1c2c(c34)c(c78)c65`, the Drug uptake in data set [1] was 1.6 %ID and 0.6 % ID/g; in [2] it was 0.1 %ID; in [3], 13.2 %ID; in [4] it was 0.3 %ID; in [5] it was 7.1 %ID; in data set [6], 21.1 %ID. The Drug uptake is 2.9 %ID and 4.4 % ID/g in [7]; 2.6 %ID and 4.8 % ID/g in data set [8]; 1 %ID and 1.9 % ID/g in [9]; 64.4 %ID and 33.7 % ID/g in [10]; 22.4 %ID and 13.2 % ID/g in data set [11]; 4.7 %ID and 2.7 % ID/g in data set [12]. Moreover, the Drug uptake is 1.3 %ID and 3.9 % ID/g in [13]; 0.2 %ID and 0.5 % ID/g in data set [14]; 0.1 %ID and 0.2 % ID/g in [15]; 13.2 %ID in data set [16]; 50.5 %ID in data set [17]; 69.4 %ID in data set [18]. For the same compound, the Drug uptake is 0 %ID in data set [19]; 0 %ID in data set [20]; 0 %ID in data set [21]; 3.3 %ID and 1.3 % ID/g in [22]; 10.3 %ID in data set [23]; 2.8 %ID in data set [24]. In addition, the log partition coefficient (logP) in [25] worked out at 1.47.
For `Cc1cc(O)c2c(=O)c3c(O)cc(O)c4c5c(O)c([123I])c(O)c6c(=O)c7c(O)cc(C)c8c1c2c(c34)c(c78)c65`, in data set [1], the Drug uptake is reported as 28.2 % ID/g.
